Measured values as given in ChEMBL document CHEMBL3259535, “Synthesis, cytotoxic study and docking based multidrug resistance modulator potential analysis of 2-(9-oxoacridin-10(9H)-yl)-N-phenyl acetamides” (Eur J Med Chem, 2014).

How the values were obtained:
Assay type in all cases: functional, cell-based
HeLa = assay: Antiproliferative activity against human HeLa cells after 3 days by MTT assay; conditions: 72 h
Outline: (§1)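 Stock cells grown to confluence in DMEM with 10% inactivated FBS, penicillin, streptomycin and amphotericin B at 37 °C, 5% CO₂, then detached with trypsin-EDTA-glucose. About 10,000 cells per well were seeded; after 24 h, drug was added at five dose levels for 72 h. MTT was added for 3 h, formazan dissolved in propanol and read at 540 nm. IC50 was taken from dose-response curves, triplicate, mean ± SEM.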

MCF7 = assay: Antiproliferative activity against human MCF7 cells after 3 days by MTT assay; conditions: MCF7, 72 h; outline: as §1
A549 = assay: Antiproliferative activity against human A549 cells after 3 days by MTT assay; conditions: A549, 72 h; outline: as §1

SMILES	IC50 (HeLa)	IC50 (MCF7)	IC50 (A549)
O=C(Cn1c2ccccc2c(=O)c2ccccc21)Nc1ccccc1F	25.4 µM	29.2 µM	23.3 µM
O=C(Cn1c2ccccc2c(=O)c2ccccc21)Nc1ccccc1	43.8 µM	39.7 µM	41.4 µM
O=C(Cn1c2ccccc2c(=O)c2ccccc21)Nc1cccc(Cl)c1	29.1 µM	30.1 µM	33.3 µM
O=C(Cn1c2ccccc2c(=O)c2ccccc21)Nc1ccc(Cl)cc1	32.3 µM	31.2 µM	34.9 µM
O=C(Cn1c2ccccc2c(=O)c2ccccc21)Nc1cccc(C(F)(F)F)c1	34.9 µM	35.1 µM	38.2 µM
O=C(Cn1c2ccccc2c(=O)c2ccccc21)Nc1ccc(F)cc1	26.6 µM	27.5 µM	24.5 µM
O=C(Cn1c2ccccc2c(=O)c2ccccc21)Nc1ccc(Br)cc1	32.2 µM	33 µM	35.1 µM

The next molecules have a lower IC50 (HeLa) than those just listed; values first:

IC50 (HeLa)	IC50 (MCF7)	IC50 (A549)	SMILES
13.2 µM	12.6 µM	11.8 µM	O=C(Cn1c2ccccc2c(=O)c2ccccc21)Nc1ccccc1[N+](=O)[O-]
17.2 µM	14 µM	19.7 µM	O=C(Cn1c2ccccc2c(=O)c2ccccc21)Nc1ccc([N+](=O)[O-])cc1
21.9 µM	20.1 µM	20.2 µM	Cc1ccc(NC(=O)Cn2c3ccccc3c(=O)c3ccccc32)cc1
19.6 µM	15 µM	16.7 µM	COc1ccc(NC(=O)Cn2c3ccccc3c(=O)c3ccccc32)cc1
22 µM	15.6 µM	17.4 µM	O=C(Cn1c2ccccc2c(=O)c2ccccc21)Nc1ccc(O)cc1
23.2 µM	26.4 µM	20.5 µM	O=C(Cn1c2ccccc2c(=O)c2ccccc21)Nc1ccc(C(F)(F)F)cc1
8.8 µM	6.07 µM	7.39 µM	O=C(Cn1c2ccccc2c(=O)c2ccccc21)Nc1ccccc1C(=O)O
10.7 µM	7.12 µM	8.8 µM	O=C(Cn1c2ccccc2c(=O)c2ccccc21)Nc1ccc(C(=O)O)cc1
